Our source for the IC50 values is ChEMBL document CHEMBL1687903, “Claurailas A-D, cytotoxic carbazole alkaloids from the roots of Clausena harmandiana” (J Nat Prod, 2011).

The subject of test [1] is NCI-H187. The test can be described thus: Cytotoxicity against human NCI-H187 by resazurin microplate assay. The format is functional, cell-based. In outline: (§1)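 Resazurin microplate assay (REMA) on human epidermoid carcinoma KB and human small cell lung cancer NCI-H187 lines, with ellipticine as reference substance. Activity reported as IC50 in μM.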
Test [2] deals with Vero. The test can be described thus: Cytotoxicity against african green monkey Vero cells by green fluorescent protein microplate assay. The format is cell-based. The following applies: Chlorocebus sabaeus. The procedure, abridged: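 Green fluorescent protein-based assay on Vero cells (African green monkey kidney), used as the normal-cell counterscreen, with ellipticine as reference substance. Activity reported as IC50 in μM.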

Test [3] relates to KB. The test can be described thus: Cytotoxicity against human KB cells by resazurin microplate assay. The format is functional, cell-based. In outline:
as §1

The structures appear in SMILES notation. A value given as a limit tells only on which side of the number the result lay.

On to `COc1ccc2c(c1)[nH]c1c(CC=C(C)C)c(O)c(C=O)cc12`, for which the IC50 in test [1] was 1.68 µM; in test [2], more than 200 µM; in test [3], 2.75 µM.

With `CC(C)=CCc1c(O)c(C=O)cc2c1[nH]c1cc(O)ccc12` [7-HYDROXYHEPTAPHYLLINE], the IC50 was found to be 14.6 µM in test [1], 41.2 µM in test [2] and 27.9 µM in test [3].

For the compound `COc1ccc2c(c1)[nH]c1c(O)cc(C=O)cc12`, the IC50 in test [1] was 10.4 µM; in test [2], 180 µM; in test [3], 10.7 µM.

For `O=Cc1cc(O)c2[nH]c3ccccc3c2c1` [O-DEMETHYLMURRAYANINE], the IC50 in test [1] was found to be 19.2 µM; in test [2] it was 104 µM; in test [3], 5.49 µM.

In the case of `C=CC(C)(C)c1c2c(c(O)c3ccc(=O)oc13)C=CC(C)(C)O2` [NORDENTATIN], the IC50 in test [1] amounted to 11.8 µM; in test [2], 56.4 µM; in test [3], 20.6 µM.

Regarding `C=CC(C)(C)c1c2c(c(OC)c3ccc(=O)oc13)C=CC(C)(C)O2` [DENTATIN], the IC50 is 45.4 µM in test [1], more than 200 µM in test [2] and 114 µM in test [3].

As for `O=Cc1cc2c(cc1O)[nH]c1cc(O)ccc12` [CLAUSINE O], the IC50 is 74.7 µM in test [1], 64.6 µM in test [2] and 59.6 µM in test [3].

On to `COc1ccc2c(c1)[nH]c1cc(OC)c(C(=O)O)cc12` [CLAUSINE K], for which the values for the IC50 in test [1], in test [2] and in test [3] were 139 µM, 178 µM and more than 200 µM, respectively.

Take `Cc1cc2c([nH]c3ccccc32)c2c1OC(C)(C)C=C2` [GRINIMIBINE]: the IC50 in test [1] is 22.4 µM; in test [2] it was more than 200 µM; in test [3], 7.02 µM.

Regarding `COc1ccc2c(c1)[nH]c1c(OC)cc(C=O)cc12` [CLAURAILAS A], the results for the IC50 in test [1], in test [2] and in test [3] were 13.5 µM, more than 200 µM and more than 200 µM, respectively.

On to `COC(=O)c1ccc2[nH]c3ccc4c(c3c2c1)C=CC(C)(C)O4` [CLAURAILAS C], for which the IC50 in test [1], in test [2] and in test [3] was more than 200 µM each time.

Take `Cc1cc2c([nH]c3c(O)cccc32)c2c1OC(C)(C)C=C2` [CLAURAILAS B]: the IC50 in test [1], in test [2] and in test [3] was more than 200 µM in each case.

Consider `COc1c2c(cc3oc(=O)ccc13)OC(C)(C)C=C2` [XANTHOXYLETIN], for which the results for the IC50 in test [1], in test [2] and in test [3] were more than 200 µM, more than 200 µM and 133 µM, respectively.

As for `COc1ccc2c(c1)[nH]c1cc(OC)c(C=O)cc12` [LANSINE], the IC50 in test [1] was 102 µM; in test [2], more than 200 µM; in test [3], more than 200 µM.

Turning to `CC(C)=CCc1c(O)c(C=O)cc2c1[nH]c1ccccc12` [HEPTAPHYLLINE], the IC50 in test [1] amounted to 1.32 µM; in test [2] it was 92.5 µM; in test [3] it was 1.61 µM.

As for `COC(=O)c1cc(O)c2[nH]c3ccccc3c2c1` [CLAUSINE E], the IC50 in test [1] came to 94.6 µM; in test [2], 152 µM; in test [3], 108 µM.

With `Cc1c2ccncc2c(C)c2c1[nH]c1ccccc12` [ELLIPTECINE], the IC50 in test [1] was determined as 2.76 µM; in test [2] it was 3.82 µM.

Turning to `CC1(C)C=Cc2c(ccc3[nH]c4cc(O)c(C=O)cc4c23)O1` [CLAURAILAS D], the results for the IC50 in test [1], in test [2] and in test [3] were 7.54 µM, 29.4 µM and 30.6 µM, respectively.

On to `COc1cc(C=O)cc2c1[nH]c1ccccc12` [MURRAYANINE], for which the values for the IC50 in test [1], in test [2] and in test [3] were 11.5 µM, more than 200 µM and 72.2 µM, respectively.
